Fewer inactive variants are shown than the library holds.

B1: tRNA (parent)
chain: GUUCCGUUGGCGUAAUGGUAACGCGUCUCCCUCCUAAGGAGAAGACUGCGGGUUCGAGUCCCGUACGGAACG

The variants in the series derive from B1. The series is described as follows: yeast fitness relative to wild type (ratio to wild type); higher = fitter; tRNA-Arg(CCU), competitive growth, 37 C, YPD. A digest of the protocol:
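For this measurement, the tRNA-Arg(CCU) gene was varied by chemical synthesis at a 3% per-site mutation rate across 69 sites, and each variant was placed at the native genomic locus in Saccharomyces cerevisiae. The pooled strains went through a 24-hour competition in YPD at 37°C in six parallel replicates, with amplicons from start and end populations read by 100-nucleotide paired-end sequencing. Darwinian fitness relative to wild type followed from the change in each genotype's frequency. Genotypes needed ≥ 100 starting reads, and estimates < 0.5 were set to 0.5.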
With GUUCCGUUGGCGUAAUGGUAACGCGACACCUUCCUAAGGAGAAGACUGCGGGUUUGAGUCCCGUAGGGAACG, the yeast fitness is no more than 0.5. For the variant GUUCCGUUGGCGAAAUGGUAAUGCGUCUCCCUCCAAAGGAGAAGACUGCGGGUUCGAGUUACGUACGGAACG, the yeast fitness is no more than 0.5. The figure for GUUCCGUUGGCGUAAUGGUAACGCGUCUCCCUCCUAAGGAGAAGACUGCGGGUUCGAGUCCCGUAUGGCACG is 0.743; for GUUCCGUUGGGGUAAAGGUAUCCCGUCUCCCUCCUAAGGAGAAGACUGCGGGUUCGAGUCCCGUACGGAACG it is 0.665.

As for GUACCGUUGGCGUAAUGGUAACGCGUCUCCCUCCUAAGGAGAAGAAUGCGGGUUCGAGUCCCGUACGGAACG, the yeast fitness turned out to be 1.05. The value for GUUCCGUUGGCGUAAUGGUAACGCGUCUCCGUCCUAAGGAGAAGACUGCGGGUUCGAGUCUCGUACGAAACG was no more than 0.5; that for GUUUCGUUGGCGUAAUGGUAACGCGUCUCCCUCCUAAGGCGAAGACUGCGGGUUCGAGUCCCGUACGGAACG was 0.835; that for GUUCCGUUGGCGUUAUGGUAACGCGUCUCCAUCCUAAGGAGAAGACUGCGGGUUCGAGUACCGUACGGAACG was 0.514. Regarding GUUCCGUGGGCGUAAUGGUCACGCGUCUCCCUCCCAAGGAGAAGACUGAGGGUUCGAGUCCAGUACGGAACG, the yeast fitness was no more than 0.5. The figure for GUUCGGUUGGCGUAAUGGUAACGCGUCUCCCUCCUAAGGAGAAGAGUGCGGGUUCGAGUCCCGUACGGUACG is 0.712.

For the variant GUUCCGUUGGCGUAAUGGUAGCGCGUCUACCUCCUAAGGAGAAGACUGCGGGUUCGAGUCCCGUACGGAACG, the yeast fitness was 0.693. Regarding GUUCGGUUGGCGUAGUGGUAACGCGUCCCUCUCCUAAGGAGAAGACUGCGGGUUCGAGUCCCGUACGGUACG, the yeast fitness is no more than 0.5.

With GUUCCGUUGGCGUACUGGUAACGCGUCUCCCUCCUAAGGAGAAGAGUGCGGGUUCGAGUCCCGUGUGGAACG, the yeast fitness is no more than 0.5.

Turning to GUUCCGUUGGCGUAAUGGUAAGGCGUCUCCCUCCUAAGGAAAAGACUGCGGGUUCGAGUCGCGUACGGAACG, the yeast fitness is no more than 0.5.

For GUUCCGUUGGAGUAAUGGUAACGCGUCUCCCUCCUAAGGAGAAGACUGCGGGGUCGAGUCCCGUACGGAACG, the yeast fitness was determined as 0.577. Take GUUGUGUUGGCGUAAUGGUAACGCGUCUCCCUCCCAUGGAGAAGACUGCGGGUUCGAGUCACGUACGGAACG: the yeast fitness was no more than 0.5. The value for GUUCCGUUGGGGUAAUGGUUACGCGUCUCCCUCCUAAGGAGAAGACUGCGGGUUCGAGUCCCGUACGGAACG was 0.692; that for GUCCCGUUGGCGUAAUGGUAACGCGUCUCCCUCAUAAGGAGAAGACUGCGGAUUCGAGUCCCGUACGGAACG was no more than 0.5. GUUCGGUUGAGGUAAGGGUAACGCGUCUCCCUGCUAAGGAGAAGACUGCGGGUUCGAGUCACGUACGGAACG: the yeast fitness was no more than 0.5. For the variant GUUCCGUUGGCGAAAUGGUAACGCGUGUCCCCCCUAAGGAGAAGGCUGCGGGUUCGAGUCCCGAACGGAACG, the yeast fitness was no more than 0.5.

For GUUCCGUUGGCGUAAUGGUAACGCGUCUCCCUACUAAGGAGAAGACUGCGGGUUCGAGUCCCGUACCGAACG, the yeast fitness is 0.621. As for GUUCCGUUGGGGUAAUGGUCACGGGUCUCCCUCCUAAGGAGAAGACUGCGGGUUCGAGUCCCGUAUGGAACG, the yeast fitness was no more than 0.5. Regarding GUUCCGUUGGCGUAAUGGUAACGCGUCUCCCUCCUAAAGUGAAGACUGCCGGUUCGAGUGCCGUUCGGAACG, the yeast fitness is no more than 0.5. The figure for GUUCCGUCGGCAUAAUGGUAACGCGUCUCCCUCCUAAGGCGAAGACUGCGGGUUCGAGUCCCGUACGGCACG is 0.56; for GUUCCAUUGGCCUAAAGGUACCGCGUCUCCCUCCUAAGGAGAAGACUGCGGGUUCAAGUCCCGUACGGAACG it is 0.536.

Consider GUUACGUUGGCGUAAUGGUAACGCGUCUCCCUCCUAAGGAGAAGACUGCGGGUUCGGGUCCCGUACGGAUCG, for which the yeast fitness amounted to 0.587. The value for GUUCCGUUGGCGUAAUGGUAACGCGUCUGCCCCCUGAGGAGAAGACUGCGGGUUCGAGUACCGUACGGAACG was no more than 0.5; that for GUUCCGUUGGCGUAAUGAUAUCGCGUCUCCCUCCUAAGGAGAAGACUGCGGGUUCGAGUCCCGUACGAAACG was no more than 0.5. For the variant GUUCCGUUGGCGUAAUGGUAACGCCUCUCCCUCCUAAGGAGAAGAGUGCGGGUUCGAGUCCCGGACGGAACG, the yeast fitness was no more than 0.5. GUUCCGUUGGCGUAAUGCUAAGGCGUCUCCCUCCUAAGGAGAAGACUGCGGGUUCGAGUCCCGUACGGAACG: the yeast fitness came out at 0.682. For GUUCCGUUGGCGUAAUGGAAACGCGUCUCCCUCCUAAGGAGAAGACUGCGGGUUCGAGUCCCGUCCGGAACG, the yeast fitness was 1.01. The value for GUUCCGUUGGCGUAAUGGUAACGGGUCUCCCUCCUAAGGAGAAGACUGCGGGUUCGGGUCCCGUACGGAACG was 0.524. The value for GUUCCGUUGGCGUAAUGGUAACGCCUUUCCCUCCUAAGGAGAAGACUGCGGGUUCGAGUCCCGUACGGAACG was 0.773. The value for GUUCCGUUAGCGUAAUGGUAACGCGUCUCCCUCCUAAGGAGAAGACUGCGGGUUCGACCCCCGUACGGAACG was 0.632; that for GUACCGUUGGCGUAAUGGUAACGCGUCUCCCGCCUAAGCAGAAGACUGCGGCUUCGAGUCCCGUACGGAACG was no more than 0.5; that for GUACCGUUGGCGUAAUGGUAACGCGUCUCCCUCCUAAGGAGAAGACUAGGGGUUCGAGUCCCGUACGGAACG was 0.574. In the case of GUCCCGUUGGCGUAAUGGUAACGCGUCUCCUUCCUAAGGCGAAGACUGCGGGUUCGAGUCCCGUACGGAACG, the yeast fitness turned out to be 0.654. The value for GUUCCGUUGGCGUCAUGGUAACGCGUCUCCCUCCUAAGGAGAAGACCGCGGGUUUGAGUCCCGUACGCAACG was no more than 0.5.

For the origin of these results see the RNAGym collection of RNA variant scans (doi:10.1126/science.aae0568).
